As usually defined, the inhibition is the relative decrease from the control value, in per cent. Broadly, the Ki is the dissociation constant of the complex between target and ligand, obtained from inhibition or displacement.

Here are results for two compounds from ChEMBL document CHEMBL2311469, “Development of new cathepsin B inhibitors: combining bioisosteric replacements and structure-based design to explore the structure-activity relationships of nitroxoline derivatives” (J Med Chem, 2013).

The target of series [1] is T1, Cathepsin B (Homo sapiens, UniProt P07858). Conditions: MCF10A neoT, 5 uM.
For series [2], the system named is MCF-10A. The experiment in a line: Increase in proliferation of human MCF10A neoT cells expressing c-Ha-Ras oncogene at 2.5 uM measured at 15 mins interval up to 3 days. Type of series: ADME, cell-based. The gist of the method: (§1)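 MCF-10A neoT cells, 7500 per well, monitored on the xCELLigence impedance system (cell index read every 15 min). After ~10 h, in log growth, 2.5 or 5 μM compound or 0.2% DMSO was added. Run for 72 h, with medium containing inhibitor renewed every 24 h.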

For another series, the target named is Procathepsin L (Homo sapiens, UniProt P07711). The experiment in a line: Competitive inhibition of human recombinant cathepsin L endopeptidase activity using Z-FR-AMC substrate expressed in Escherichia coli assessed as inhibition constant for enzyme-inhibitor complex. The gist of the method:
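Ki from rates at three substrate levels with inhibitor at 0, 20, 40, 60, 80, 100 and 200 μM. Enzymes were preactivated 5 min at 37 °C. CatL (recombinant, E. coli): 100 mM acetate pH 5.5, Z-Phe-Arg-AMC 0.5/1/4 μM. CatH (native, human liver): 100 mM phosphate pH 6.8, Arg-AMC 20/80/160 μM. Buffers held 0.1% PEG 8000, 5 mM DTT and 1.5 mM EDTA, plus 5% DMSO. Two runs in duplicate.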

The subject of series [3] is MCF-10A. Description: Inhibition of human MCF10A neoT cell invasion expressing c-Ha-Ras oncogene at 5 uM after 30 mins relative to DMSO-treated control. Type of series: functional. The conditions noted are these: 72 h, in the assay text read “after 72 hrs” for “after 30 mins”. The gist of the method:
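xCELLigence CIM-16 invasion assay. Upper chamber coated with 5 mg/mL Matrigel; lower well coated with bovine fibronectin. Compound 5 μM or 0.05% DMSO in both chambers, equilibrated 30 min at 37 °C. Then 3 × 10^4 cells seeded in serum-free medium, cell index read every 15 min for 72 h. Invasion = cell index with compound / DMSO; mean ± SD, n = 4, two experiments.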

Series [4] concerns MCF-10A. The experiment in a line: Increase in proliferation of human MCF10A neoT cells expressing c-Ha-Ras oncogene at 5 uM measured at 15 mins interval up to 3 days. Type of series: ADME, cell-based. The essentials:
as §1

Series [5] deals with T1, Cathepsin B. The conditions noted are these: MCF10A neoT, 5 uM. The source holds these as a separate data set.
Series [6] concerns the target T1, Cathepsin B. The experiment in a line: Noncompetitive inhibition of human recombinant cathepsin B exopeptidase activity using Abz-Gly-Ile-Val-Arg-Ala-Lys(Dnp)-OH substrate. The essentials: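 Human recombinant catB, preactivated 5 min at 37 °C in assay buffer containing 0.1% PEG 8000, 5 mM DTT and 1.5 mM EDTA. […] Exopeptidase: 60 mM acetate pH 5.0, Abz-GIVRAK(Dnp)-OH 1/3/6 μM (Km 6.3 μM). Inhibitor 0–200 μM, 5% DMSO, 37 °C, fluorescence rate; two runs in duplicate.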

The species named for series [7] is Homo sapiens. Description: Selectivity ratio of Ki for human recombinant cathepsin L to Ki for human recombinant cathepsin B.
In series [8] the target is T1, Cathepsin B. The experiment in a line: Uncompetitive inhibition of human recombinant […] assessed as inhibition constant for enzyme-substrate-inhibitor complex.
Series [9] has as its target T2, Pro-cathepsin H (Homo sapiens, UniProt P09668).
T2 sequence (P09668 whole entry): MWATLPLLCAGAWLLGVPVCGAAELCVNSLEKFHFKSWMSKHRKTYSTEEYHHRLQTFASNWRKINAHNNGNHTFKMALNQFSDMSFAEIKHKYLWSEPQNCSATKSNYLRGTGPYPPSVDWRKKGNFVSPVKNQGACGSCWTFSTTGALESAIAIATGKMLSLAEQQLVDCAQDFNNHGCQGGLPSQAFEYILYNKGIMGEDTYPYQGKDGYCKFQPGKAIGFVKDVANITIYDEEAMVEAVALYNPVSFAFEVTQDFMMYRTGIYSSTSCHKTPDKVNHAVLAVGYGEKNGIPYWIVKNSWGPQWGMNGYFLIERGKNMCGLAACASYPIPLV
Description: Noncompetitive inhibition of human liver cathepsin H endopeptidase activity using R-AMC substrate assessed as inhibition constant for enzyme-substrate-inhibitor complex. The essentials: (§2)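 Native catH isolated from human liver was preactivated for 5 min at 37 °C in 100 mM phosphate pH 6.8 with 0.1% PEG 8000, 5 mM DTT and 1.5 mM EDTA. Arg-AMC was used at 20, 80 and 160 μM, with inhibitor at 0–200 μM (seven levels) and 5% DMSO. […] Run twice in duplicate.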

Series [10] addresses T2, Pro-cathepsin H. The experiment in a line: Noncompetitive inhibition of human liver cathepsin H endopeptidase activity using R-AMC substrate assessed as inhibition constant for enzyme-inhibitor complex. The essentials:
as §2

For series [11], the species on record is Homo sapiens. Description: Selectivity ratio of Ki for human liver cathepsin H to Ki for human recombinant cathepsin B.
Series [12] concerns MCF-10A. Description: Cytotoxicity against human MCF10A neoT cells expressing c-Ha-Ras oncogene at 5 uM measured at 15 mins interval up to 3 days. The series is classed as cell-based. The essentials: as §1
Series [13] relates to MCF-10A. The experiment in a line: Cytotoxicity against human MCF10A neoT cells expressing c-Ha-Ras oncogene at 2.5 uM measured at 15 mins interval up to 3 days. The series is classed as cell-based. The essentials:
as §1

For series [14], the target named is T1, Cathepsin B. Description: Inhibition of human recombinant cathepsin B exopeptidase activity using Abz-Gly-Ile-Val-Arg-Ala-Lys(Dnp)-OH substrate at 50 uM. The essentials:
(§3)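 Single-point screen at 50 μM inhibitor with 5% DMSO and 0.01% Triton X-100, at 37 °C. Endopeptidase: catB 5 nM with Z-Arg-Arg-AMC 5 μM, phosphate pH 6.0, ex 380/em 460 nm. Exopeptidase: catB 0.5 nM with Abz-GIVRAK(Dnp)-OH 1 μM, acetate pH 5.0, ex 320/em 420 nm. Relative inhibition = 100(1 − vi/vo). Two runs in duplicate.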

Series [15] concerns the target T1, Cathepsin B. The experiment in a line: Mixed inhibition of cathepsin B (unknown origin) endopeptidase activity assessed as inhibition constant for enzyme-substrate-inhibitor complex.
The target of series [16] is T1, Cathepsin B. Description: Noncompetitive inhibition of cathepsin B (unknown origin) exopeptidase activity assessed as inhibition constant for enzyme-inhibitor complex.
For series [17], the target named is T1, Cathepsin B. The experiment in a line: Inhibition of human recombinant cathepsin B endopeptidase activity using Z-Arg-Arg-AMC substrate at 50 uM. The essentials: as §3
Series [18] deals with T1, Cathepsin B. Description: Mixed inhibition of cathepsin B (unknown origin) endopeptidase activity assessed as inhibition constant for enzyme-inhibitor complex.

The structures appear in SMILES notation. The source made the active and inactive calls. No cut-off for these calls is given here.

Procathepsin L, sequence (P07711 whole entry): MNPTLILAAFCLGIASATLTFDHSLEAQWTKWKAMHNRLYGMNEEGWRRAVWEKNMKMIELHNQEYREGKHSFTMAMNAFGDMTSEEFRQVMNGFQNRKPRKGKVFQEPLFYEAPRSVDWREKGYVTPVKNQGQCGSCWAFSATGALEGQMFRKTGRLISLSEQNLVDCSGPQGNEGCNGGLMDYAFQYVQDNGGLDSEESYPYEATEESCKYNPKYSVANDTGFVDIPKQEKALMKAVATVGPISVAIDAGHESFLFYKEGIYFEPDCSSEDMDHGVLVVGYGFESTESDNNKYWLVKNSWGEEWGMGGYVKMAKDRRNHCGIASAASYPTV

As to `N#CCNCc1cc([N+](=O)[O-])c2cccnc2c1O`, the inhibition entry on Cathepsin B [1] and at Cathepsin B [5] was “Active” in each case. In addition, the Activity is on record as 113% with MCF-10A [2], 117% in the series with MCF-10A [4], “Non-toxic” with MCF-10A [12] and “Non-toxic” in the series on MCF-10A [13]. The Ki at Procathepsin L is 124 µM; at Cathepsin B [6], 426 µM; on Cathepsin B [8], 5 µM; on Pro-cathepsin H [9], 129 µM; on Pro-cathepsin H [10], 129 µM. In the series with MCF-10A [3], the inhibition at 5 µM turned out to be 80%. Moreover, the Ratio Ki in the series filed under Homo sapiens [7] stood at 23; in the series filed under Homo sapiens [11], 24.
As for `O=[N+]([O-])c1ccc(O)c2ncccc12` [NITROXOLINE], the figures for the inhibition on Cathepsin B [14] and at Cathepsin B [17] were 24.7% and 21.9%, respectively. For the same compound, the values for the Ki on Cathepsin B [15], at Cathepsin B [16] and at Cathepsin B [18] were 39.5 µM, 272 µM and 154 µM, respectively. The results for the Ratio Ki in the series listed under Homo sapiens [7] and in the series filed under Homo sapiens [11] were 4.8 and 7.4, respectively.
